Experimental data reported in ChEMBL document CHEMBL1914381, “New spirocyclic Δ²-isoxazoline derivatives related to selective agonists of α7 neuronal nicotinic acetylcholine receptors” (Eur J Med Chem, 2011).

How the values were obtained:
[1] = target: Neuronal acetylcholine receptor; alpha4/beta2 (Rattus norvegicus, UniProt P09483+P12390); experiment: Displacement of [3H]epibatidine from alpha4beta2 nAChR in rat cortical membranes by beta counting relative to acetylcholine; format: cell membranes, Membrane
Chain of Neuronal acetylcholine receptor; alpha4/beta2 (P09483 whole entry): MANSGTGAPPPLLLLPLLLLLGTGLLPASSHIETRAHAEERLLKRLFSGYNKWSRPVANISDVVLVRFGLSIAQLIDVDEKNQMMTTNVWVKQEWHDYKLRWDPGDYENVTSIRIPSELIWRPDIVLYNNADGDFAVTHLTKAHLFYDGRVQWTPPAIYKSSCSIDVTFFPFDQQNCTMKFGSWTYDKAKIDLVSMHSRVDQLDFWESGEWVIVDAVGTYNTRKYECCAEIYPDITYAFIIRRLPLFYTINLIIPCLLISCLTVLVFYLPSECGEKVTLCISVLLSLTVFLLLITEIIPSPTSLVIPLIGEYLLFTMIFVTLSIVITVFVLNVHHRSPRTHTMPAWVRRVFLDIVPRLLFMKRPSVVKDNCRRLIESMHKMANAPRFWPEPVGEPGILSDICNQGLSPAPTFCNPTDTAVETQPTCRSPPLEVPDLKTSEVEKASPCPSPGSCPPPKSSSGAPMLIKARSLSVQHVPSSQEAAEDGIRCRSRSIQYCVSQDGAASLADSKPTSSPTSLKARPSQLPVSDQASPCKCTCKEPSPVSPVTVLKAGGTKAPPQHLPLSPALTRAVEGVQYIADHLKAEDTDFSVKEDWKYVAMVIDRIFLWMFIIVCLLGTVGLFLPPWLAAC
Chain of Neuronal acetylcholine receptor; alpha4/beta2 (P12390 whole entry): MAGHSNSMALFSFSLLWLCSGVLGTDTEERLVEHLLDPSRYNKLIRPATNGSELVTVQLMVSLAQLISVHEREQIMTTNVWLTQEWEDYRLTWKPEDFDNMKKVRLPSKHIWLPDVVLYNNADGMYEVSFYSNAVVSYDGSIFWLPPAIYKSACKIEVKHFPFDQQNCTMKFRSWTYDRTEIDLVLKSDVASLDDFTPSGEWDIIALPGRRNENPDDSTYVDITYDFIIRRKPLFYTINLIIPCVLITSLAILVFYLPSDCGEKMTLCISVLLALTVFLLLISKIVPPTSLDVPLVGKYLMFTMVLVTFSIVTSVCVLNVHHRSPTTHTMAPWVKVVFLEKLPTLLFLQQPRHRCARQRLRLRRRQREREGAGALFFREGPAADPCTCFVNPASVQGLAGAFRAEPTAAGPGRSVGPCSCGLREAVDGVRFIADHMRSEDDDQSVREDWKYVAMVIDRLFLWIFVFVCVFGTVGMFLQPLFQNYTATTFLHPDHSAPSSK
Outline: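 Rat cortex membranes pre-incubated with […] to block α7 sites. Then 30 min r.t. with test compound (10 pM–10 mM), then overnight at 4 °C with 0.075 nM [3H]epibatidine. Nonspecific binding with 100 nM unlabelled epibatidine. Filtered on PEI-soaked GF/C filters and washed; beta counting. Ki fitted from three competition experiments by non-linear least squares; >100 mM when no inhibition up to 100 mM.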

[2] = target: Neuronal acetylcholine receptor subunit alpha-7 (Rattus norvegicus, UniProt Q05941); experiment: Displacement of [125I]-alpha-bungarotoxin from alpha7 nAChR in rat cortical membranes by gamma counting; format: cell membranes, Membrane
Chain of Neuronal acetylcholine receptor subunit alpha-7 (Rattus norvegicus, UniProt Q05941) (Q05941 whole entry): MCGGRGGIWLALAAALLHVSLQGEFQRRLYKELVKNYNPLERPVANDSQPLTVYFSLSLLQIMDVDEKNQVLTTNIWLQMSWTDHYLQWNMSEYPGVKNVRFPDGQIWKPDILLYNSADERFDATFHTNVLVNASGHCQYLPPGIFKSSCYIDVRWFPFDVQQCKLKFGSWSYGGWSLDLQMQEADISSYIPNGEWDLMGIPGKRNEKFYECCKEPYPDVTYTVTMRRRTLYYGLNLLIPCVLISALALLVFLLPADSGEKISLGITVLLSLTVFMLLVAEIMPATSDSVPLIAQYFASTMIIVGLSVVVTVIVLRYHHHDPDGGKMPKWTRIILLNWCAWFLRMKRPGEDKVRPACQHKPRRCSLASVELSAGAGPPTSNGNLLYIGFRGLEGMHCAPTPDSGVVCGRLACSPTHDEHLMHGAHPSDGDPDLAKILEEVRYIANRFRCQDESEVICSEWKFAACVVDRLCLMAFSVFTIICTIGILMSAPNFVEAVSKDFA
Outline: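 Rat cortex membranes (two rats per experiment, homogenized and centrifuged twice at 60,000g) in Tris-HCl buffer pH 7 with protease inhibitors. Pre-incubated 30 min r.t. with test compound (10 pM–10 mM), then overnight at r.t. with 1 nM [125I]α-bungarotoxin. Nonspecific binding with […]. Filtered on polyethylenimine-soaked GF/C filters; gamma counting. Ki fitted from three competition experiments by non-linear least squares; >100 mM when no inhibition up to 100 mM.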

[3] = target: Neuronal acetylcholine receptor subunit alpha-7 (Homo sapiens, UniProt P36544); experiment: Agonist activity at human alpha7 nAChR expressed in rat GH4C1 cells assessed as maximal electric current amplitude at 1 mM by whole-cell patch clamp electrophysiology assay relative to acetylcholine; format: functional, cell-based, GH4-C1; conditions: for Activity: GH4-C1
Chain of Neuronal acetylcholine receptor subunit alpha-7 (Homo sapiens, UniProt P36544) (P36544 whole entry, the tested form may be a part): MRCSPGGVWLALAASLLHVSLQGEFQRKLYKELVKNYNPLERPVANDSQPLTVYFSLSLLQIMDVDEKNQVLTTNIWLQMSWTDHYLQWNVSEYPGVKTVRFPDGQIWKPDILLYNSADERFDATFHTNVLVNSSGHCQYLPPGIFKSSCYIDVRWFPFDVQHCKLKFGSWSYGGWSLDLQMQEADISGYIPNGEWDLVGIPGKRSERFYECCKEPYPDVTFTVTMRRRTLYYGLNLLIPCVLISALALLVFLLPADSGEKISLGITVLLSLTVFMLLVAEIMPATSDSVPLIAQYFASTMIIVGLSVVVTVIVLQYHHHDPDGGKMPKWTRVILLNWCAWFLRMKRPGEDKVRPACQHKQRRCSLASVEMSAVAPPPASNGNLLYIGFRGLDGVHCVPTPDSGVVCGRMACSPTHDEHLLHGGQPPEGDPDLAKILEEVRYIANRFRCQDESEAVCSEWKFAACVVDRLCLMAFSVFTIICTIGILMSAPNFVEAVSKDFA
Outline: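 GH4C1 cells stably transfected with human α7 subunit; whole-cell patch clamp, holding potential −70 mV, fast gravity-driven perfusion exchanger. Compound applied at 1 mM; current amplitude normalized to that from ACh 1 mM on the same cell. n = 8–12 cells.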

[4] = target: Neuronal acetylcholine receptor; alpha3/beta4 (Homo sapiens, UniProt P30926+P32297); experiment: Displacement of [3H]epibatidine from alpha3beta4 nAChR expressed in human HEK293 cells by beta liquid scintillation counting; format: cell-based
Chain of Neuronal acetylcholine receptor; alpha3/beta4 (P30926 whole entry): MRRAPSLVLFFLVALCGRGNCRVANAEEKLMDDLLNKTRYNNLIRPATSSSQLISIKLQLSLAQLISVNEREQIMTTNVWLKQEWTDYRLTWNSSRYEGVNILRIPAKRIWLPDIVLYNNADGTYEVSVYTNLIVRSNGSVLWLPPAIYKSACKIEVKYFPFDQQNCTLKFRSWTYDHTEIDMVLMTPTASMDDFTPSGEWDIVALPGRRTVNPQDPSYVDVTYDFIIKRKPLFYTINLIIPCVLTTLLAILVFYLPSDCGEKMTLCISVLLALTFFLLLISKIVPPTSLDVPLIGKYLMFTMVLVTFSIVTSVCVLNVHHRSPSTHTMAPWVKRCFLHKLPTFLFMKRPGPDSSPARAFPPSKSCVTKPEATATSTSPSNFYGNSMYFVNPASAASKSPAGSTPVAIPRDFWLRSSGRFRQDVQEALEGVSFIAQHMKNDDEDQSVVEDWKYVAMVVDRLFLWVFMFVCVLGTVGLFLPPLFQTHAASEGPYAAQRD
Chain of Neuronal acetylcholine receptor; alpha3/beta4 (P32297 whole entry): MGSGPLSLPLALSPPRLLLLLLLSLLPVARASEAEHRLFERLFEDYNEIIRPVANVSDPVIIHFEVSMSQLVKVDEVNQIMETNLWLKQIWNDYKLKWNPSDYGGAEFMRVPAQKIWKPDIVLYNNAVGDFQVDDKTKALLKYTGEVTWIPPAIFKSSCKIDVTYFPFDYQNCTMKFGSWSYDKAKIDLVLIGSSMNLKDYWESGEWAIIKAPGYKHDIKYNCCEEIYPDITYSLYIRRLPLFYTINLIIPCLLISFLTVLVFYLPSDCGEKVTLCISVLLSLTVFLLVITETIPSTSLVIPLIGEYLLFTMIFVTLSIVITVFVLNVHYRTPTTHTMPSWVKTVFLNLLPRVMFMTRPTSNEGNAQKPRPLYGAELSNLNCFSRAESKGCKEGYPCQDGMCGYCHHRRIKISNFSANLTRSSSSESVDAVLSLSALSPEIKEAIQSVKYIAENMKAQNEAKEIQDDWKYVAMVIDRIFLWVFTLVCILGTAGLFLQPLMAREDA
Outline: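 HEK 293 cells transiently transfected with α3 and β4 cDNAs by JetPEI and harvested after 48 h. Compound pre-incubated 5 min, then overnight at 4 °C with 0.25 nM [3H]epibatidine in Tris-HCl pH 7 buffer with 2 mg/ml BSA. Nonspecific binding with 100 nM cold epibatidine. Cells washed seven times with ice-cold PBS; liquid scintillation counting.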

Structure (SMILES)	Ki [1] [µM]	Ki [2] [µM]	EC50 [3] [µM]	Activity [3] [%]	Ki [4] [µM]
BrC1=NOC2(C1)CN1CCC2CC1 (racemic)	0.64	0.0135	–	–	–
COC1=NOC2(C1)CN1CCC2CC1 (racemic)	7.9	0.0142	–	–	–
c1ccc(C2=NOC3(C2)CN2CCC3CC2)cc1 (racemic)	22	0.025	–	–	–
C[N+]12CCC(CC1)C1(CC(Br)=NO1)C2 (racemic)	32.5	0.109	–	–	–
COC1=NOC2(C1)C[N+]1(C)CCC2CC1 (racemic)	175	0.0914	–	–	–
BrC1=NOC2(C1)CN1CCC2C1 (racemic)	5	0.23	84.1	76	13
COC1=NOC2(C1)CN1CCC2C1 (racemic)	16	0.42	–	–	46
c1ccc(C2=NOC3(C2)CN2CCC3C2)cc1 (racemic)	53	3.6	–	–	16
C[N+]12CCC(C1)C1(CC(Br)=NO1)C2 (racemic)	22	6.2	–	–	–
COC1=NOC2(C1)C[N+]1(C)CCC2C1 (racemic)	20	2.9	–	–	–
C[N+]12CCC(C1)C1(CC(c3ccccc3)=NO1)C2 (racemic)	38	5.1	–	–	–
CN1CCCC2(CC(Br)=NO2)C1 (racemic)	44	6.6	–	–	–
COC1=NOC2(CCCN(C)C2)C1 (racemic)	> 100	5.5	–	7	91
CN1CCCC2(CC(c3ccccc3)=NO2)C1 (racemic)	> 100	30	–	–	–
C[N+]1(C)CCCC2(CC(Br)=NO2)C1 (racemic)	50	3.7	–	–	–
COC1=NOC2(CCC[N+](C)(C)C2)C1 (racemic)	94	13	–	–	–
C[N+]1(C)CCCC2(CC(c3ccccc3)=NO2)C1 (racemic)	> 100	0.7	–	26	6.6
BrC1=NOC2(CCCNC2)C1 (racemic)	58	4.3	–	–	–
COC1=NOC2(CCCNC2)C1 (racemic)	> 100	3.7	–	–	75
c1ccc(C2=NOC3(CCCNC3)C2)cc1 (racemic)	> 100	4.5	–	–	43
